According to ChEMBL document CHEMBL5724801, “EUbOPEN Chemogenomics Library - Multiplex” (2024):
“And” between values parts separate entries of the source, which are not always exact repeats. Identical values can stand only once.

Test system: Fibroblast
Test: Multiplex assay against human fibroblast
Type: toxicity, cell-based
Method in brief: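 On a CQ1 microscope at 37°C and 5% CO2, live cells were imaged after compound addition. They had been stained at seeding with Hoechst33342, BioTracker Green Microtubule Cytoskeleton Dye, MitoTracker Red and Annexin V Alexa Fluor 680. CellPathfinder machine-learning gating assigned cells to Hoechst high-intensity objects or normal cells, normal cells to healthy, pyknosed or fragmented nuclei, and pyknosed cells to mitotic or apoptotic. Tubulin, mitochondrial-mass and membrane-permeability phenotypes are per cents of healthy-nucleus cells.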

[1] = 12 h, 1 µM, compound concentration 1 uM
[2] = 12 h, 10 µM, compound concentration 10 uM
[3] = 24 h, 1 µM, compound concentration 1 uM
[4] = 24 h, 10 µM, compound concentration 10 uM
[5] = 48 h, 1 µM, compound concentration 1 uM
[6] = 48 h, 10 µM, compound concentration 10 uM

## CN(C)CCOc1ccc(/C(=C(/CCCO)c2ccccc2)c2ccc(O)cc2)cc1
[1]
  Population Apoptotic (%): 9.46% and 11.76%
  Population Fragmented Nuclei (%): 12.72% and 6.58%
  Population Healthy Nuclei (%): 54.82% and 78.51%
  Population Hoechst High Intensity Objects (%): 0%
  Population Membrane Permeable-Phenotype (%): 2.4% and 1.12%
  Population Mitochondria Different-Phenotype (%): 12.8% and 16.2%
  Population Mitotic Cells (%): 90.54% and 88.24%
  Population Normal (%): 100%
  Population Pyknosed Nuclei (%): 32.46% and 14.91%
  Population Tubulin-Different-Phenotype (%): 20.8% and 30.73%
  Total Cell Count: 228
[2]
  Population Apoptotic (%): 12.82% and 32.5%
  Population Fragmented Nuclei (%): 12.81% and 6.25%
  Population Healthy Nuclei (%): 54.96% and 65.97%
  Population Hoechst High Intensity Objects (%): 0%
  Population Membrane Permeable-Phenotype (%): 12.03% and 4.21%
  Population Mitochondria Different-Phenotype (%): 33.83% and 24.74%
  Population Mitotic Cells (%): 87.18% and 67.5%
  Population Normal (%): 100%
  Population Pyknosed Nuclei (%): 32.23% and 27.78%
  Population Tubulin-Different-Phenotype (%): 69.92% and 80%
  Total Cell Count: 242 and 288
[3]
  Population Fragmented Nuclei (%): 7.69% and 4.15%
  Population Healthy Nuclei (%): 73.68% and 82.16%
  Population Hoechst High Intensity Objects (%): 0%
  Population Membrane Permeable-Phenotype (%): 2.2% and 3.03%
  Population Mitochondria Different-Phenotype (%): 9.34% and 7.58%
  Population Mitotic Cells (%): 93.48% and 78.79%
  Population Normal (%): 100%
  Population Pyknosed Nuclei (%): 18.62% and 13.69%
  Population Tubulin-Different-Phenotype (%): 22.53% and 32.32%
  Total Cell Count: 247 and 241
[4]
  Population Apoptotic (%): 20.78% and 46.67%
  Population Fragmented Nuclei (%): 6.59% and 4.58%
  Population Healthy Nuclei (%): 63.57% and 79.58%
  Population Hoechst High Intensity Objects (%): 0%
  Population Membrane Permeable-Phenotype (%): 6.1% and 8.41%
  Population Mitochondria Different-Phenotype (%): 37.8% and 22.57%
  Population Mitotic Cells (%): 79.22% and 53.33%
  Population Normal (%): 100%
  Population Pyknosed Nuclei (%): 29.84% and 15.85%
  Population Tubulin-Different-Phenotype (%): 85.37% and 84.07%
  Total Cell Count: 258 and 284
[5]
  Population Apoptotic (%): 53.33% and 35.71%
  Population Fragmented Nuclei (%): 8.78% and 7.97%
  Population Healthy Nuclei (%): 85.5% and 86.45%
  Population Hoechst High Intensity Objects (%): 0%
  Population Membrane Permeable-Phenotype (%): 0% and 4.61%
  Population Mitotic Cells (%): 46.67% and 64.29%
  Population Normal (%): 100%
  Population Pyknosed Nuclei (%): 5.73% and 5.58%
  Total Cell Count: 262 and 251
[6]
  Population Apoptotic (%): 35.29% and 73.91%
  Population Fragmented Nuclei (%): 11.83% and 8.67%
  Population Healthy Nuclei (%): 83.6% and 83.67%
  Population Hoechst High Intensity Objects (%): 0%
  Population Membrane Permeable-Phenotype (%): 2.89% and 5.58%
  Population Mitochondria Different-Phenotype (%): 6.75% and 12.75%
  Population Mitotic Cells (%): 64.71% and 26.09%
  Population Normal (%): 100%
  Population Pyknosed Nuclei (%): 4.57% and 7.67%
  Population Tubulin-Different-Phenotype (%): 53.05% and 80.48%
  Total Cell Count: 372 and 300

## COc1ccc(-n2c(C)c([N+](=O)[O-])c3ccc(O)cc32)cc1
[1]
  Population Apoptotic (%): 18% and 14.29%
  Population Fragmented Nuclei (%): 8.91% and 3.57%
  Population Healthy Nuclei (%): 66.34% and 79.76%
  Population Hoechst High Intensity Objects (%): 0%
  Population Membrane Permeable-Phenotype (%): 5.97% and 4.48%
  Population Mitochondria Different-Phenotype (%): 7.46%
  Population Mitotic Cells (%): 82% and 85.71%
  Population Normal (%): 100%
  Population Pyknosed Nuclei (%): 24.75% and 16.67%
  Population Tubulin-Different-Phenotype (%): 13.43% and 18.66%
  Total Cell Count: 202 and 168
[2]
  Population Apoptotic (%): 17.65% and 23.08%
  Population Fragmented Nuclei (%): 6.97% and 4.59%
  Population Healthy Nuclei (%): 67.66% and 77.52%
  Population Hoechst High Intensity Objects (%): 0%
  Population Membrane Permeable-Phenotype (%): 5.15% and 4.73%
  Population Mitochondria Different-Phenotype (%): 6.62% and 11.24%
  Population Mitotic Cells (%): 82.35% and 76.92%
  Population Normal (%): 100%
  Population Pyknosed Nuclei (%): 25.37% and 17.89%
  Population Tubulin-Different-Phenotype (%): 14.71% and 28.4%
  Total Cell Count: 201 and 218
[3]
  Population Apoptotic (%): 9.52% and 17.86%
  Population Fragmented Nuclei (%): 11.01% and 2.84%
  Population Healthy Nuclei (%): 69.72% and 81.25%
  Population Hoechst High Intensity Objects (%): 0%
  Population Membrane Permeable-Phenotype (%): 4.61% and 4.2%
  Population Mitochondria Different-Phenotype (%): 3.29% and 5.59%
  Population Mitotic Cells (%): 90.48% and 82.14%
  Population Normal (%): 100%
  Population Pyknosed Nuclei (%): 19.27% and 15.91%
  Population Tubulin-Different-Phenotype (%): 10.53% and 19.58%
  Total Cell Count: 218 and 176
[4]
  Population Apoptotic (%): 15.38% and 16.67%
  Population Fragmented Nuclei (%): 4.88% and 5%
  Population Healthy Nuclei (%): 76.1% and 84.09%
  Population Hoechst High Intensity Objects (%): 0%
  Population Membrane Permeable-Phenotype (%): 3.85% and 2.7%
  Population Mitochondria Different-Phenotype (%): 8.33% and 6.49%
  Population Mitotic Cells (%): 84.62% and 83.33%
  Population Normal (%): 100%
  Population Pyknosed Nuclei (%): 19.02% and 10.91%
  Population Tubulin-Different-Phenotype (%): 15.38% and 20.54%
  Total Cell Count: 205 and 220
[5]
  Population Apoptotic (%): 26.32% and 22.22%
  Population Fragmented Nuclei (%): 9.8% and 4.74%
  Population Healthy Nuclei (%): 82.45% and 85.79%
  Population Hoechst High Intensity Objects (%): 0%
  Population Membrane Permeable-Phenotype (%): 0% and 1.84%
  Population Mitochondria Different-Phenotype (%): 9.41% and 2.45%
  Population Mitotic Cells (%): 73.68% and 77.78%
  Population Normal (%): 100%
  Population Pyknosed Nuclei (%): 7.76% and 9.47%
  Total Cell Count: 245 and 190
[6]
  Population Apoptotic (%): 28.57% and 38.89%
  Population Fragmented Nuclei (%): 7.73% and 4.61%
  Population Healthy Nuclei (%): 85.51% and 78.8%
  Population Hoechst High Intensity Objects (%): 0%
  Population Membrane Permeable-Phenotype (%): 3.39% and 7.02%
  Population Mitochondria Different-Phenotype (%): 10.17% and 5.85%
  Population Mitotic Cells (%): 71.43% and 61.11%
  Population Normal (%): 100%
  Population Pyknosed Nuclei (%): 6.76% and 16.59%
  Population Tubulin-Different-Phenotype (%): 10.17% and 28.07%
  Total Cell Count: 207 and 217

## CN(C)Cc1cccc(NC(=C2C(=O)Nc3cc(C(N)=O)ccc32)c2ccccc2)c1
[1]
  Population Apoptotic (%): 0% and 16.22%
  Population Fragmented Nuclei (%): 12% and 11.4%
  Population Healthy Nuclei (%): 66.67% and 69.43%
  Population Hoechst High Intensity Objects (%): 0%
  Population Membrane Permeable-Phenotype (%): 4% and 2.99%
  Population Mitochondria Different-Phenotype (%): 10% and 8.21%
  Population Mitotic Cells (%): 100% and 83.78%
  Population Normal (%): 100%
  Population Pyknosed Nuclei (%): 21.33% and 19.17%
  Population Tubulin-Different-Phenotype (%): 20% and 13.43%
  Total Cell Count: 150 and 193
[2]
  Population Apoptotic (%): 29.55% and 27.03%
  Population Healthy Nuclei (%): 68.3% and 82.06%
  Population Hoechst High Intensity Objects (%): 0%
  Population Membrane Permeable-Phenotype (%): 9.39% and 4.65%
  Population Mitochondria Different-Phenotype (%): 16.57% and 13.49%
  Population Mitotic Cells (%): 70.45% and 72.97%
  Population Normal (%): 100%
  Population Pyknosed Nuclei (%): 16.6% and 14.12%
  Population Tubulin-Different-Phenotype (%): 48.62% and 53.95%
  Total Cell Count: 265 and 262
[3]
  Population Apoptotic (%): 23.81% and 25%
  Population Fragmented Nuclei (%): 7.65% and 8.11%
  Population Healthy Nuclei (%): 80% and 81.08%
  Population Hoechst High Intensity Objects (%): 0%
  Population Membrane Permeable-Phenotype (%): 4.41% and 2%
  Population Mitochondria Different-Phenotype (%): 5.15% and 6.67%
  Population Mitotic Cells (%): 76.19% and 75%
  Population Normal (%): 100%
  Population Pyknosed Nuclei (%): 12.35% and 10.81%
  Population Tubulin-Different-Phenotype (%): 8.82% and 14.67%
  Total Cell Count: 170 and 185
[4]
  Population Apoptotic (%): 16.28% and 31.25%
  Population Fragmented Nuclei (%): 12.59% and 7.12%
  Population Healthy Nuclei (%): 71.94% and 80.9%
  Population Hoechst High Intensity Objects (%): 0%
  Population Membrane Permeable-Phenotype (%): 5.5% and 3.24%
  Population Mitochondria Different-Phenotype (%): 9% and 14.35%
  Population Mitotic Cells (%): 83.72% and 68.75%
  Population Normal (%): 100%
  Population Pyknosed Nuclei (%): 15.47% and 11.99%
  Population Tubulin-Different-Phenotype (%): 48.5% and 61.11%
  Total Cell Count: 278 and 267
[5]
  Population Apoptotic (%): 40% and 44.44%
  Population Fragmented Nuclei (%): 11.24% and 9.23%
  Population Healthy Nuclei (%): 83.15% and 76.92%
  Population Hoechst High Intensity Objects (%): 0%
  Population Membrane Permeable-Phenotype (%): 1.35% and 5.33%
  Population Mitotic Cells (%): 60% and 55.56%
  Population Normal (%): 100%
  Population Pyknosed Nuclei (%): 5.62% and 13.85%
  Population Tubulin-Different-Phenotype (%): 8.11% and 15.33%
  Total Cell Count: 178 and 195
[6]
  Population Apoptotic (%): 47.37% and 60%
  Population Healthy Nuclei (%): 76.72% and 86.82%
  Population Hoechst High Intensity Objects (%): 0%
  Population Membrane Permeable-Phenotype (%): 5.06% and 5.36%
  Population Mitochondria Different-Phenotype (%): 6.23% and 7.14%
  Population Mitotic Cells (%): 52.63% and 40%
  Population Normal (%): 100%
  Population Pyknosed Nuclei (%): 5.67% and 7.75%
  Population Tubulin-Different-Phenotype (%): 40.86% and 67.41%
  Total Cell Count: 335 and 258
